This is an account of results in paper PMC12423761 (RSC Advances, 2025).

Broadly, the IC50 is the concentration that inhibits the measured activity by half.

Where two headings read alike, the source gives them in different places.

In data set [1] the test system is BJ-1 normal human skin fibroblast cells. Nature of the data set: Cytotoxicity on normal cells, LDH release assay, BJ-1. Format: cell-based. Particulars: for IC50: Homo sapiens, Skin fibroblast, 48 h, read-out: IC50 (μM) ± SD BJ-1; for toxic activity on healthy cells BJ-1: BJ-1 normal cells, LDH assay. Summed up: (§1)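 Cells were kept in RPMI-1640 with 10% heat-inactivated FBS and penicillin/streptomycin at 37 °C in 5% CO2. They were seeded at 1 × 10^4 per well, grown 18 h, then exposed to graded concentrations for 48 h, with doxorubicin as positive control. LDH was read in supernatant and in Triton X-100 lysate by kinetic A340 over 1 min, using pH 7.5 phosphate with 4.6 mM pyruvate and 0.4 mg mL−1 NADH. % release = released/total. Three experiments in triplicate; IC50 by probit analysis.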

Data set [2] concerns MCF-7 (human breast adenocarcinoma) cells. Nature of the data set: Antiproliferative activity, LDH release assay, MCF-7. Particulars: MCF7, 48 h, read-out: IC50 (μM) ± SD MCF-7. Format: cell-based. Summed up: as §1
The test system of data set [3] is HCT-116 (human colorectal carcinoma) cells. In words: Antiproliferative activity, LDH release assay, HCT-116. The data set is classed as cell-based. The conditions noted are these: HCT-116, 48 h, read-out: IC50 (μM) ± SD HCT-116. Summed up:
as §1

Data set [4] addresses histone deacetylase 1 (HDAC1) (Homo sapiens, UniProt Q13547). Nature of the data set: Fluorogenic HDAC1 inhibition assay. The data set is classed as biochemical.
The subject of data set [5] is MCF-7 cells. In words: Apoptosis assay, Annexin V-FITC/PI flow cytometry. The conditions noted are these: MCF-7, 48 h. The data set is classed as cell-based, human. For orientation: A flow cytometer gives signals particle by particle.
Data set [6] has as its system MCF-7 cells. In words: Cell-cycle analysis by flow cytometry. The data set is classed as cell-based, human. Particulars: MCF-7, 48 h; control 10.98%.
Data set [7] deals with ERK1 (extracellular signal-regulated kinase 1) (Homo sapiens, UniProt P27361). Nature of the data set: ERK1 kinase assay. The data set is classed as biochemical.
Chain of ERK1 (extracellular signal-regulated kinase 1) (P27361 whole entry): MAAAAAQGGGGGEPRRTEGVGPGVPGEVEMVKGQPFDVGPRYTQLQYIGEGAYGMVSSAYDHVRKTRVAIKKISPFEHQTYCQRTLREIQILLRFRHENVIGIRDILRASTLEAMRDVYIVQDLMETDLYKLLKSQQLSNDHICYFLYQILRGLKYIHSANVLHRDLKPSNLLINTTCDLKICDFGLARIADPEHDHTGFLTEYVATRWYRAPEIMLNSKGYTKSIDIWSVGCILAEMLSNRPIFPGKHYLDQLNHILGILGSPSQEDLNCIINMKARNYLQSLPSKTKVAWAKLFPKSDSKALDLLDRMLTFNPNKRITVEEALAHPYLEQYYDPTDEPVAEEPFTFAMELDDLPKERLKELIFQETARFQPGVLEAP
Data set [8] deals with Ehrlich ascites carcinoma (EAC) cells. Nature of the data set: Ehrlich ascites carcinoma. The data set is classed as in vivo, female BALB/c mice. The conditions noted are these: EAC-bearing mice; for total volume of collected ascitic fluid: i.p. 2 mg kg^−1 twice weekly × 2 weeks; for Avg. volume of ascitic fluid (mL) [packed cell volume] / Viable cell count (×10^6 cells per mL) / Cell-growth inhibition (%): i.p. 2 mg kg^−1 × 2 weeks; for Avg. volume of ascitic fluid (mL) [packed cell volume]: EAC control 10.5; for Viable cell count (×10^6 cells per mL): trypan blue, EAC control 33; for Cell-growth inhibition (%): vs EAC control viable cell count. Summed up:
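Female BALB/c mice (25 ± 3 g) received 1 × 10^6 EAC cells i.p. in 100 μL PBS (>95% trypan-blue viability). On day 3, mice were grouped (n = 8). Dosing was i.p.: test compound 2 mg kg−1 twice weekly × 2 weeks, DMSO vehicle, or doxorubicin 2 mg kg−1 once weekly. Endpoint: ascitic volume measured, fluid spun 1200×g for 10 min, viable cells counted by 0.4% trypan blue on a hemocytometer. Growth inhibition = (control − treated)/control × 100.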

Data set [9] deals with epidermal growth factor receptor (EGFR) (Homo sapiens, UniProt P00533). Nature of the data set: EGFR kinase inhibition assay. Format: biochemical.
Chain of epidermal growth factor receptor (EGFR) (P00533 25-1210): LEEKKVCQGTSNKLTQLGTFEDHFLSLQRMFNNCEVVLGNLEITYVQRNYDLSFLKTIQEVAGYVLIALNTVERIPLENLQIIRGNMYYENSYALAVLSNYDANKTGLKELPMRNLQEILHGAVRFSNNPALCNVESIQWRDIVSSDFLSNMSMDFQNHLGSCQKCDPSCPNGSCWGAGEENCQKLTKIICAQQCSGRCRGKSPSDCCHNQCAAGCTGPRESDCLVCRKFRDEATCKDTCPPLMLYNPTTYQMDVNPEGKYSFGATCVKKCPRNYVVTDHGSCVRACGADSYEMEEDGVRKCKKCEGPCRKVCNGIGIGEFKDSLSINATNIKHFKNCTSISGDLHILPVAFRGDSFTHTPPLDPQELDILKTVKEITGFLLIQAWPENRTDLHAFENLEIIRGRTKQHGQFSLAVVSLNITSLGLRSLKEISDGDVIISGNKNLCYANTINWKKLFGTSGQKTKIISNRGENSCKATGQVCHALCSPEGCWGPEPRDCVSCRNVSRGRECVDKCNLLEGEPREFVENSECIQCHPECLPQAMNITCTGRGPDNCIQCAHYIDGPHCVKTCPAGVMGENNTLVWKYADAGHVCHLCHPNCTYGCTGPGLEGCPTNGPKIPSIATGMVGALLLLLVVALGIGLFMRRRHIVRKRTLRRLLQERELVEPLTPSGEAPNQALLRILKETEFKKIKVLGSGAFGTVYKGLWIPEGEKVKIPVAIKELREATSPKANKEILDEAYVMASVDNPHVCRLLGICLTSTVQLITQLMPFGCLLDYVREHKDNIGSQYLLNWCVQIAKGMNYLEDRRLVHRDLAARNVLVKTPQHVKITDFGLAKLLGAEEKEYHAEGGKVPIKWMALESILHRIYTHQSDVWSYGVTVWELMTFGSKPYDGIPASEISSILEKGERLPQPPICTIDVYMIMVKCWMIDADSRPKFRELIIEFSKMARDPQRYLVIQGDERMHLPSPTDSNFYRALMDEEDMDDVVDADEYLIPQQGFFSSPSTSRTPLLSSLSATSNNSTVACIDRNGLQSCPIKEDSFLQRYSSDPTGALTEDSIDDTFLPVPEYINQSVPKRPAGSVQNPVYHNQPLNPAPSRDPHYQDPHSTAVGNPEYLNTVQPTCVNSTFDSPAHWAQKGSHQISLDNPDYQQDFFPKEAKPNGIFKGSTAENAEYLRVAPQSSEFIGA
Data set [10] deals with Ehrlich solid carcinoma (ESC). In words: Ehrlich solid carcinoma. The data set is classed as in vivo, male BALB-c mice. The conditions noted are these: intratumoral 2 mg kg^−1, two doses weekly for two weeks.

Chain of histone deacetylase 1 (HDAC1) (Q13547 whole entry): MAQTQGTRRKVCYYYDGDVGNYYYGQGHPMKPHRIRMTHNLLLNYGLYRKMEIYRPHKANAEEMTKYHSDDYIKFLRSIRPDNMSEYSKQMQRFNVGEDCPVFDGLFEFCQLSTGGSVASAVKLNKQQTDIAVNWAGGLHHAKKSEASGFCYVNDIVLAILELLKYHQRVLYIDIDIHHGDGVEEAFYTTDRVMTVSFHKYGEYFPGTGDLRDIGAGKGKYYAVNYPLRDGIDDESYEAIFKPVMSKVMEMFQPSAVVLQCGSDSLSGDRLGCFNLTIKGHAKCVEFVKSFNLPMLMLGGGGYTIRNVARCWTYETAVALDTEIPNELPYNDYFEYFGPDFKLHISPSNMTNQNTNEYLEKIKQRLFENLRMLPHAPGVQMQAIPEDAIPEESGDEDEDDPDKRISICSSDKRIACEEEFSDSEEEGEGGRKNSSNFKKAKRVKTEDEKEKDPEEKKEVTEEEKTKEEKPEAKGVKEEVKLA

On to `COc1ccc(N=Nc2sc(=NN=C(C)c3c(O)c4ccccc4oc3=O)[nH]c2C)cc1` [3a, 4-Hydroxy-3-(-1-((-5-(-(4-methoxyphenyl)diazenyl)-4-methylthiazol-2(3H)-ylidene) hydrazono)ethyl)-2H-chromen-2-one], for which the IC50 was found to be 24.8 ± 2.1 µM in [1], 3.1 ± 0.1 µM in data set [2] and 3.2 ± 0.1 µM in data set [3].

On to `COc1ccc(N=Nc2sc(=NN=C(C)c3c(O)c4ccccc4oc3=O)n(C)c2C)cc1` [3b, 4-Hydroxy-3-(-1-((-5-(-(4-methoxyphenyl)diazenyl)-3,4-dimethylthiazol-2(3H)-ylidene) hydrazono)ethyl)-2H-chromen-2-one], for which the half-inhibitory concentration (IC50) was 27 ± 2.2 µM in [1], 5 ± 0.2 µM in data set [2] and 2.6 ± 0.1 µM in data set [3].

In the case of `CCn1c(C)c(N=Nc2ccc(OC)cc2)sc1=NN=C(C)c1c(O)c2ccccc2oc1=O` [3c, 3-(1-((-3-Ethyl-5-(-(4-methoxyphenyl)diazenyl)-4-methylthiazol-2(3H)-ylidene) hydrazono)ethyl)-4-hydroxy-2H-chromen-2-one], the 50% inhibitory concentration (IC50) in data set [1] was determined as 27 ± 2.1 µM; in [2], 2.6 ± 0.1 µM; in data set [3], 3.1 ± 0.1 µM.

As for `CC(=NN=c1[nH]c(C)c(N=Nc2ccc([N+](=O)[O-])cc2[N+](=O)[O-])s1)c1c(O)c2ccccc2oc1=O` [3d, 3-(-1-((-5-(-(2,4-Dinitrophenyl)diazenyl)-4-methylthiazol-2(3H)-ylidene)hydrazono)ethyl)-4-hydroxy-2H-chromen-2-one], the IC50 in data set [1] came to 26.7 ± 2.3 µM; in [2] it was 5.1 ± 0.2 µM; in [3], 2.8 ± 0.1 µM.

Take `CCn1c(C)c(N=Nc2ccc([N+](=O)[O-])cc2[N+](=O)[O-])sc1=NN=C(C)c1c(O)c2ccccc2oc1=O` [3f, 3-(-1-((-5-(-(2,4-Dinitrophenyl)diazenyl)-3-ethyl-4-methylthiazol-2(3H)-ylidene)hydrazono)ethyl)-4-hydroxy-2H-chromen-2-one]: the half-maximal inhibitory concentration (IC50) in [1] came to 25.6 ± 2.5 µM; in data set [2], 2.6 ± 0.1 µM; in data set [3], 2.9 ± 0.2 µM.

With `CC(=NN=c1[nH]c(C)c(N=Nc2ccc(F)cc2)s1)c1c(O)c2ccccc2oc1=O` [3g, 3-(-1-((-5-(-(4-Fluorophenyl)diazenyl)-4-methylthiazol-2(3H)-ylidene)hydrazono)ethyl)-4-hydroxy-2H-chromen-2-one], the concentration for half-maximal inhibition (IC50) was 30.6 ± 3.3 µM in data set [1], 2.9 ± 0.2 µM in data set [2] and 2.8 ± 0.2 µM in data set [3].

For `CC(=NN=c1sc(N=Nc2ccc(F)cc2)c(C)n1C)c1c(O)c2ccccc2oc1=O` [3h, 3-(-1-((-5-(-(4-Fluorophenyl)diazenyl)-3,4-dimethylthiazol-2(3H)-ylidene)hydrazono)ethyl)-4-hydroxy-2H-chromen-2-one], the half-inhibitory concentration (IC50) was found to be 27.5 ± 2.5 µM in data set [1], 2.8 ± 0.2 µM in [2] and 3 ± 0.2 µM in data set [3].

As for `CCn1c(C)c(N=Nc2ccc(F)cc2)sc1=NN=C(C)c1c(O)c2ccccc2oc1=O` [3i, 3-(-1-((-3-Ethyl-5-(-(4-fluorophenyl)diazenyl)-4-methylthiazol-2(3H)-ylidene)hydrazono)ethyl)-4-hydroxy-2H-chromen-2-one], the half-maximal inhibitory concentration (IC50) in data set [1] was found to be 34.3 ± 2.5 µM; in data set [2] it was 3 ± 0.1 µM; in data set [3] it was 3.1 ± 0.2 µM.

For `CC(=NN=c1[nH]c(C)c(N=Nc2ccc(Cl)cc2)s1)c1c(O)c2ccccc2oc1=O` [3j, 3-(-1-((-5-(-(4-Chlorophenyl)diazenyl)-4-methylthiazol-2(3H)-ylidene)hydrazono)ethyl)-4-hydroxy-2H-chromen-2-one], the IC50 turned out to be 27 ± 2.3 µM in data set [1], 3.1 ± 0.2 µM in data set [2] and 12.7 ± 1.2 µM in [3].

Consider `CC(=NN=c1sc(N=Nc2ccc(Cl)cc2)c(C)n1C)c1c(O)c2ccccc2oc1=O` [3k, 3-(-1-((-5-(-(4-Chlorophenyl)diazenyl)-3,4-dimethylthiazol-2(3H)-ylidene)hydrazono)ethyl)-4-hydroxy-2H-chromen-2-one], for which the IC50 in [1] turned out to be 25.8 ± 2.1 µM; in data set [2], 5.4 ± 0.3 µM; in data set [3] it was 11.6 ± 1.1 µM.

Regarding `CCn1c(C)c(N=Nc2ccc(Cl)cc2)sc1=NN=C(C)c1c(O)c2ccccc2oc1=O` [3l, 3-(-1-((-5-(-(4-Chlorophenyl)diazenyl)-3-ethyl-4-methylthiazol-2(3H)-ylidene)hydrazono)ethyl)-4-hydroxy-2H-chromen-2-one], the IC50 in data set [1] worked out at 26.2 ± 2.4 µM; in [2], 4.8 ± 0.3 µM; in data set [3], 2.8 ± 0.1 µM.

For the compound `CC(=NN=c1[nH]c(C)c(N=Nc2ccc(Br)cc2)s1)c1c(O)c2ccccc2oc1=O` [3m, 3-(-1-((-5-(-(4-Bromophenyl)diazenyl)-4-methylthiazol-2(3H)-ylidene)hydrazono)ethyl)-4-hydroxy-2H-chromen-2-one], the IC50 in data set [4] was 1.01 ± 0.034 µM; in data set [1], > 500 µM; in data set [7] it was 0.339 ± 0.013 µM; in data set [2], 12.7 ± 1.1 µM; in data set [3], 33.8 ± 3.1 µM; in data set [9], 0.08 ± 0.003 µM. The compound also gave a late apoptosis with MCF-7 cells [5] (control 0.14%) of 5.57%. In the data set with MCF-7 cells [5] (control 0.61%), this compound came in with an early apoptosis of 14.67%. The compound also had a necrosis in the data set with MCF-7 cells [5] (control 2.16%) of 3.51%. Besides, the “cells in the G2/M phase” value in the data set with MCF-7 cells [6] is reported as 29.71%. In addition, the “toxic activity on healthy cells BJ-1” value in data set [1] is on record as “non-significant toxic activities”. For the same compound, in data set [8], the “total volume of collected ascitic fluid” value was “significant reduction”. Further, the “Avg. volume of ascitic fluid (mL) [packed cell volume]” value (shortened to “Avg. volume of ascitic fluid (mL)”) in data set [8] was found to be 6 mL. For the same compound, in [8], the “Viable cell count (×10^6 cells per mL)” value is on record as 13 ×10^6 cells per mL. Moreover, the “Cell-growth inhibition (%)” value in [8] is reported as 60.61%. The “tumor volume of Ehrlich solid carcinoma” value in data set [10] is on record as “reduced to a level comparable to that of the doxorubicin group”.

On to `CC(=NN=c1sc(N=Nc2ccc(Br)cc2)c(C)n1C)c1c(O)c2ccccc2oc1=O` [3n, 3-(-1-((-5-(-(4-Bromophenyl)diazenyl)-3,4-dimethylthiazol-2(3H)-ylidene)hydrazono)ethyl)-4-hydroxy-2H-chromen-2-one], for which the IC50 is 3.88 ± 0.131 µM in data set [4]; > 500 µM in data set [1]; 12.3 ± 1.2 µM in data set [2]; 31.8 ± 3.3 µM in data set [3]; 0.35 ± 0.011 µM in data set [9]. Further, in data set [1], the “toxic activity on healthy cells BJ-1” value is on record as “non-significant toxic activities”. In [8], the “total volume of collected ascitic fluid” value was “significant reduction”. For the same compound, the “Avg. volume of ascitic fluid (mL)” value in [8] turned out to be 8 mL. In addition, the “Viable cell count (×10^6 cells per mL)” value in data set [8] is listed as 22 ×10^6 cells per mL. For the same compound, the “Cell-growth inhibition (%)” value in data set [8] is on record as 33.33%. The “tumor volume of Ehrlich solid carcinoma” value in data set [10] is “more significant in the group administered with compound 3m than in the group administered with compound 3n”.

As for `CCn1c(C)c(N=Nc2ccc(Br)cc2)sc1=NN=C(C)c1c(O)c2ccccc2oc1=O` [3o, 3-(-1-((-5-(-(4-Bromophenyl)diazenyl)-3-ethyl-4-methylthiazol-2(3H)-ylidene)hydrazono)ethyl)-4-hydroxy-2H-chromen-2-one], the “toxic activity on healthy cells BJ-1” value in data set [1] was “non-significant toxic activities”. The half-maximal inhibitory concentration (IC50) in data set [1] is > 500 µM; in [2], 22.9 ± 2.3 µM; in data set [3] it was 29.8 ± 2.5 µM.

`COc1cccc2c1C(=O)c1c(O)c3c(c(O)c1C2=O)C[C@@](O)(C(=O)CO)C[C@@H]3O[C@H]1C[C@H](N)[C@H](O)[C@H](C)O1` [Doxorubicin, reference compound]: the values for the half-maximal inhibitory concentration (IC50) in data set [1], in data set [2] and in data set [3] were 32.1 ± 3.1 µM, 5.6 ± 0.3 µM and 6.5 ± 0.5 µM, respectively. The “Avg. volume of ascitic fluid (mL)” value in [8] is recorded as 4 mL. For the same compound, the “Viable cell count (×10^6 cells per mL)” value in data set [8] is 9 ×10^6 cells per mL. In data set [8], the “Cell-growth inhibition (%)” value was found to be 72.72%.

On to `Cc1cc(Nc2ncc3c(n2)N(C)C(=O)N(c2cc(NC(=O)c4cccc(C(F)(F)F)c4)ccc2C)C3)n(C)n1` [pluripotin, reference compound], for which, in data set [7] (read-out: ERK inhibition IC50), the IC50 was found to be 0.171 ± 0.006 µM.
